Assay results pooled from the literature.
Target: RAC-beta serine/threonine-protein kinase (AKT2, Homo sapiens, UniProt P31751)

effect on	mode	method	tested at	endpoint	result	Structure (SMILES)
enzyme activity	inhibitor		1 µM	inhibition	0%	CC#CC(=O)N1CCC[C@H]1c1nc(-c2ccc(C(=O)Nc3ccccn3)cc2)c2c(N)nccn12
enzyme activity	inhibitor		15 nM	remaining activity	93%	Cc1cc(-c2ccnc3[nH]cc(F)c23)cc(F)c1[C@@]1(O)[C@H](C)CN(C2CCS(=O)(=O)CC2)C[C@@H]1C
cell-free assay			1 µM	remaining signal	100%	C[C@H]1CC[C@H](n2c3cnccc3c3cnc(Nc4ccc5c(n4)CCN(C(=O)CO)C5)nc32)CC1
cell-free assay			1 µM	remaining signal	100%	C#Cc1cnc(Nc2ccnc(CO)c2)nc1Nc1ccccc1S(C)(=O)=NC#N (stereo not shown)
binding			0.1 µM	remaining binding	100%	C1=C/COCc2cc(ccc2OCCN2CCCC2)Nc2nccc(n2)-c2cccc(c2)COC/1
cell-free assay		competition with immobilised ligand	25 µM	remaining binding	92%	N#Cc1ccc(NC(=O)Nc2ccccc2)cc1
binding			1 µM	remaining binding	93%	COc1ccc2oc(-c3ccc4nc(N)oc4c3)c/c(=N\c3ccccc3NC(=O)CCN)c2c1
enzyme activity	inhibitor		1 µM	inhibition	1%	C=CC(=O)N1CCC([C@@H]2CCNc3c(C(N)=O)c(-c4ccc(Oc5ccccc5)cc4)nn32)CC1
binding			1 µM	remaining binding	100%	CN1CCN(C(=O)c2ccc(NC(=O)Nc3ccc(N(C)c4ccnc(Nc5ccc(CS(C)(=O)=O)cc5)n4)cc3)cc2)CC1
binding		competition with immobilised ligand	0.5 µM	remaining binding	100%	CCCCC(=O)Nc1ccc(-c2ccc3ncn(CCC)c(=O)c3c2)cn1
